STAT1 act: STAT1 signaling activation | NIH 3T3 STAT1-luciferase reporter, IFN-gamma, luminescence; 100% = IFN-gamma alone, no compound | actives 2.6% (n = 200,000) | activation (% of control), % at 5.5 µM;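 active = activation above the screen-wide mean activation plus 3 SD, cut at about 130% in these data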
STAT1 blocker: reduces IFN-gamma driven STAT1 reporter signal; actives 0.35% (n = 200,000); inhibition, % at 5.5 µM; NIH 3T3 STAT1-luciferase reporter, luminescence; AID 920;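 active = inhibition above a set limit, the mean inhibition across all tested compounds plus 3 SD, cut at about 34% in these data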
NF-kB expr up: NF-kB expression increase, human neuronal cells. actives 1.6% (n = 190,000). NF-kB reporter expression; hits give high values. AID 1239. fold change at 12.5 µM; in the data active = fold change above about 3.3
STAT3 inh: reduces IL-6 driven STAT3 reporter signal; U3A cells, IL-6 STAT3-luciferase reporter, luminescence; host cell line lacks STAT1; inhibition, % at 5.5 µM; actives 0.89% (n = 190,000);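 active = inhibition above the mean inhibition across all screened compounds plus 3 SD, cut at about 44% in these data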
APP 5'UTR act: APP 5'UTR luciferase reporter activation; AID 1276; SH-SY5Y APP 5'UTR luciferase reporter, luminescence; zero percent = DMSO vehicle wells; actives 1% (n = 190,000); activation, % at 2 µM;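 active = activation above a set limit, based on mean plus 3 SD of controls, cut at about 140% in these data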
STAT3 activator: STAT3 signaling activation | U3A cells, IL-6 STAT3-luciferase reporter, luminescence; 100% = signal with IL-6 EC80 alone | activation (% of control), % at 5.6 µM | actives 0.91% (n = 190,000);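 active = activation above the screen-wide mean of compound activation plus 3 SD, cut at about 130% in these data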
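system = STAT3-luciferase reporter U3A cells | reagent = IL-6 stimulus at 33 ng/mL final | timing = 1 h compound pre-exposure, 6 h IL-6 stimulation, 37 °C | measured by = luminescence | evaluation = % activation versus median of IL-6-stimulated wells | control set = IL-6-only wells as 100% reference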
Each line names hits and unclear results; the compound was inactive in the other large screens. Most compounds without a hit are left out; they make up all but 4.9% or so of the library.

C=C(C)C1CC=C(C)/C(=N/NC(=O)c2ccoc2C)C1 (configuration not stated)	STAT1 act 138
NNC(=O)c1cc2cc3ccccc3nc2s1	STAT1 act 136
CC(C)C(=O)Nc1cccc(-c2cn3ccccc3n2)c1	none
O=C(NCc1ccc2c(c1)OCO2)c1cnc2ccccn2c1=O	none
CCC(=O)NC(=S)Nc1ccc(-c2nc3ccccc3s2)cc1	STAT1 act 142
CCOC(=O)C1CCCN(C(=S)Nc2cccc(Cl)c2)C1 (configuration not stated)	none
O=[N+]([O-])c1ccc(N/N=C/c2ccccc2)c(F)c1	STAT1 act 145.3
CCOC(=O)C1C(=O)N(O)CC1c1cccc(Oc2ccccc2)c1 (configuration not stated)	none
O=C(CSc1ccc(Cl)cc1)Nc1ccc(-c2nc3ccccc3[nH]2)cc1	none
COc1cccc2cc(C(C)=O)oc12	none
CN(C)c1ccc(N=Cc2nc(-c3ccccc3)oc2OC(=O)c2ccccc2)cc1	APP 5'UTR act 155.2
O=C(/C=C/Nc1ccc(F)cc1)c1ccco1	NF-kB expr up 5.1, APP 5'UTR act 146
Cc1ccc(NNc2c(C)nc3ccccc3nc2=O)cc1	none
O=C(c1ccc(Br)o1)N1CCc2ccccc21	STAT1 act 147.5, NF-kB expr up 4.32
Cc1cc(C)n(CC(O)COc2ccccc2)n1 (configuration not stated)	none
O=c1[nH]c(-c2ccco2)nc2sc3c(c12)CCCC3	STAT1 act 149, NF-kB expr up 5.8, APP 5'UTR act 154
COc1ccc(C(=O)Nc2cccc(OC)c2)cc1	NF-kB expr up 5.8
Cc1c(/C=N/NC(=O)CNc2ccccc2)c2ccccn2c1C(=O)c1ccccc1	none
CC(/C=C1\SC(=S)N(CCCC(=O)Nc2ccc(C(=O)O)cc2)C1=O)=C\c1ccccc1	none
Oc1csc(Cc2nc(-c3ccc4ccccc4c3)cs2)n1	STAT1 act 129, STAT3 activator 163
CCCCc1nc2cc(Cl)ccc2o1	none
N#Cc1c(-c2ccc(F)cc2)ccnc1N1CCOCC1	none
COc1ccc(-c2nnc(SCc3ncc(-c4ccccc4)o3)o2)cc1	none
O=c1c(Br)c(N2CCCC2)cnn1-c1ccccc1	STAT1 act 142.6
O/N=C/c1ccn(-c2ccc(Br)cc2)c1	STAT1 act 131.0
CCCOc1ccc2cc(-c3ccccn3)c(=O)oc2c1	STAT1 blocker 39.0, STAT3 inh 98.5
COc1ncnc2c1cnn2-c1ccccc1	none
CC(=O)N=Nc1[nH]c(N)c2ccccc12	none
O=C1c2cccc(Cl)c2C(=O)c2c1cccc2N1CCCC1	STAT3 activator 137 (no result: NF-kB expr up)
CCC(=O)Nc1cccc(C(=O)OCc2cccc([N+](=O)[O-])c2)c1	none
Clc1ccccc1N=C1NN=C(c2cccs2)CS1	STAT1 act 143, NF-kB expr up 4.3, APP 5'UTR act 183
Cc1ccc(CN2CC(C(=O)Nc3ccc(F)c([N+](=O)[O-])c3)CC2=O)cc1 (configuration not stated)	none
Cc1nc(N)sc1N=Nc1ccc(F)cc1	STAT1 act 136.5
Cc1ccc(CSc2nnc(SCC(=O)N/N=C/c3c[nH]c4ccccc34)s2)cc1	STAT1 act 131.0
Cc1nc(N2CCOCC2)nc(OCCN2CCOCC2)c1[N+](=O)[O-]	none
CC(C)C(=O)NCCSc1c[nH]c2ccccc12	none
CC1(C)Cc2nc3sc4c(SCC(=O)NCc5ccco5)ncnc4c3cc2CO1	none
CCOC(=O)C1=C(C)n2c(s/c(=C/c3cccc([N+](=O)[O-])c3)c2=O)=NC1c1ccc(O)c(OC)c1 (configuration not stated)	NF-kB expr up 6.8
O=S(=O)(/N=C(/c1ccc(F)cc1)N1CCCCC1)c1ccc(Cl)cc1	none
CCOC(=O)c1cc2c(ccn2C)n1CC(=O)N(CC)CC	none
COc1ccc(-c2nnn(CCc3nn[nH]n3)n2)cc1	none (no result: NF-kB expr up)
COc1ccc2nc(NC(=O)CSc3nnnn3C)sc2c1	STAT1 act 142.0
O=C(Nc1ccccc1)c1ccc(-c2ccccc2)s1	STAT1 act 137.0
Cc1ccc(-c2cc(-c3n[nH]c(=S)n3C)c3ccccc3n2)cc1	none
CCN(CC)C(=O)c1sc2nc(-c3ccc(OC)cc3)cn2c1C	STAT1 act 143
O=C(O)c1ccc(N=NN2CCCCC2)cc1	STAT1 act 135
CSc1ccccc1NC(=O)c1cc(CC(C)C)on1	none
CN(C)C(=O)CCSc1nnc(-c2ccco2)o1	none
Cc1ccc(C(=O)N2CCCC2)cc1S(=O)(=O)Nc1cccc(C)c1C	none
Cc1c(C(=O)O)c(C(=O)O)nc2ccc(N3CCOCC3)cc12	none
COc1ccc(/C=C2\N=C(SC)N(c3ccccc3OC)C2=O)cc1	none
COc1cccc(N2CCN(c3cnc4ccccc4n3)CC2)c1	STAT1 act 134
COc1c(Cl)cc(Cl)cc1/C=C/C(=O)c1ccc(NC(=O)c2cccs2)cc1	NF-kB expr up 5.7
COc1ccc2[nH]c3nc(SC(C)C)nnc3c2c1	NF-kB expr up 5.07, APP 5'UTR act 184.6
COC(=O)c1[nH]c(=O)c2ccccc2c1OCc1ccccc1	NF-kB expr up 3.75
CCOC(=O)c1ccc(NC(=O)c2cn(-c3ccccc3)nc2-c2ccncc2)cc1	none
Cc1cc(N2CCOCC2)ccc1/C=C1\NC(=O)N(CC(=O)Nc2ccc(F)cc2)C1=O	STAT1 act 131
CC1=CC(C)(C)N2C(=O)C3(C(C#N)=C(N)Oc4cc(O)ccc43)c3cccc1c32 (configuration not stated)	STAT1 act 130.7
Cc1ccnc(NC(=O)c2cc3ccccc3oc2=O)c1	STAT1 act 144, NF-kB expr up 5.9, APP 5'UTR act 152
Clc1ccc(OCc2nnc(-c3ccccc3Br)o2)c(Cl)c1	NF-kB expr up 4
CCCc1ccc(OCc2nc(-c3ccc(NC(=O)c4ccco4)cc3)no2)cc1	STAT1 act 133.0
Nc1nc(-c2nc3ccccc3[nH]2)cs1	STAT1 act 140.0, NF-kB expr up 4.29, APP 5'UTR act 139.7
Cc1ccc(-n2[nH]c(=O)c(-c3ccccn3)c2C)cc1	STAT1 blocker 76.2, STAT3 inh 87.8
Cc1ccc(N=Nc2c(N)n(-c3ccccc3)[nH]c2=O)cc1	STAT1 act 139.0, NF-kB expr up 4.21
CCCCOc1ccc(-c2nnn(CC(=O)NCc3ccco3)n2)cc1	none
COc1ccc(CCNC(=O)CSc2nnnn2-c2ccccc2OC)cc1OC	none
Cc1nn(CCC(=O)NNC(=S)NCC(C)C)c(C)c1Br	none
CCCCOc1ccc(-c2[nH]ncc2C=O)cc1	STAT1 act 134.6
CN(C)c1ccc(NC(=O)Nc2cccc(Cl)c2)cc1	STAT1 act 135.3, NF-kB expr up 7.22, APP 5'UTR act 180.7
CCOC(=O)c1cnc2c(N=Nc3ccccc3)c(N)nn2c1N	STAT1 act 137.5
C=CCn1c(Cc2cccs2)nnc1SCC(=O)c1ccc2ccccc2c1	none

Screening data from PubChem.
